Test results reported in ChEMBL document CHEMBL1944511, “Bakuchiol derivatives as novel and potent cytotoxic agents: a report” (Eur J Med Chem, 2012).

What was measured:
PC-3 = test: Growth inhibition of human PC3 cells at 1 uM after 48 hrs by sulpharhodamine B assay; format: functional; details: PC-3, 48 h, read-out: GI
Procedure, shortened: (§1)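 This is the SRB protein-stain assay on adherent cells in RPMI-1640/MEM with 10% FCS. Each compound in DMSO (vehicle <0.2%) was applied at a single fixed concentration for 48 h. Cells were fixed with TCA and stained with SRB, and the dye was solubilised in Tris and read at 570/620 nm. Percent growth inhibition is relative to vehicle-treated controls, reported as mean ± SD of three experiments run in triplicate.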

HEp-2 = test: Growth inhibition of human Hep2 cells at 1 uM after 48 hrs by sulpharhodamine B assay; format: functional; details: HEp-2, 48 h, read-out: GI; procedure, shortened: as §1

Q: For `CO[C@@]12[C@H](COC(N)=O)C3=C(C(=O)C(C)=C(N)C3=O)N1C[C@@H]1N[C@@H]12` [MITOMYCIN], which inhibition of growth at 1 µM (PC-3) is on record?
A: Its inhibition of growth at 1 µM is 70%.

Q: What about the inhibition of growth at 1 µM (HEp-2) of the same molecule?
A: Its inhibition of growth at 1 µM is 78%.
